These results are taken from ChEMBL document CHEMBL1125305, “Synthesis and antitumor activity of amino derivatives of pyridine-2-carboxaldehyde thiosemicarbazone” (1992).

The species named for assay [1] is Mus musculus. As to the kind of experiment: Average survival days at the dose 40 mg/ kg in mice bearing the L1210 Leukemia. It is filed as functional.
The species named for assay [2] is Mus musculus. As to the kind of experiment: Average change in body weight from onset to termination of therapy in mice bearing the L1210 Leukemia(dose 10 mg/ kg ). The conditions noted are these: at 10 mg/kg. It is filed as functional. In short, it runs like this:
(§1)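 L1210 leukemia in CD2F1 mice. Drug was given ip as a suspension once daily for 6 consecutive days, starting 24 h after tumor implantation, with 5–10 mice per group. The value is the average body-weight change from onset to termination of therapy, in percent.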

The subject of assay [3] is Mus musculus. Briefly: Effect of compound on mice bearing the L1210 Leukemia expressed as T/C percent treated/control)-dose 10 mg/kg. The format is functional.
For assay [4], the species on record is Mus musculus. Briefly: Average change in body weight from onset to termination of therapy in mice bearing the L1210 Leukemia(dose 40 mg/ kg ). The format is functional. To be noted: at 40 mg/kg. In short, it runs like this:
as §1

For assay [5], the species on record is Mus musculus. Briefly: Average survival days at the dose 60 mg/ kg in mice bearing the L1210 Leukemia.
For assay [6], the species on record is Mus musculus. As to the kind of experiment: Average survival days at the dose 40x2 mg/ kg in mice bearing the L1210 Leukemia. The format is functional. In short, it runs like this: (§2)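 CD2F1 female mice with implanted L1210 leukemia; each compound given ip as a suspension, twice daily for 6 consecutive days, starting 24 h after tumor implantation; 5-10 mice per group. Read-out is mean survival time, counting only mice dying before day 60. Body weight change is recorded from onset to end of therapy.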

Assay [7] is filed under the species Mus musculus. As to the kind of experiment: Effect of compound on mice bearing the L1210 Leukemia expressed as T/C percent treated/control)-dose 30x2 mg/ kg. The format is functional.
The species entered for assay [8] is Mus musculus. Briefly: Effect of compound on mice bearing the L1210 Leukemia expressed as T/C percent treated/control)-dose 60 mg/ kg. The format is functional. The conditions noted are these: at 60 mg/kg.
Assay [9] is filed under the species Mus musculus. Briefly: Effect of compound on mice bearing the L1210 Leukemia expressed as T/C percent treated/control)-dose 10x2 mg/ kg. The format is functional.
For assay [10], the species on record is Mus musculus. As to the kind of experiment: Average change in body weight from onset to termination of therapy in mice bearing the L1210 Leukemia(dose 20x2 mg/ kg ). It is filed as functional. The method in brief: (§3)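 Female CD2F1 mice carried implanted L1210 leukemia. Drug was given ip in suspension twice daily for 6 consecutive days, beginning 24 h after implantation, with 5–10 mice per group. The value is the average percent body-weight change from onset to termination of therapy.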

The species entered for assay [11] is Mus musculus. As to the kind of experiment: Average survival days at the dose 10x2 mg/ kg in mice bearing the L1210 Leukemia. It is filed as functional. In short, it runs like this: as §2
The species entered for assay [12] is Mus musculus. Briefly: Effect of compound on mice bearing the L1210 Leukemia expressed as T/C percent treated/control)-dose 40x2 mg/ kg. It is filed as functional.
The species entered for assay [13] is Mus musculus. Briefly: Effect of compound on mice bearing the L1210 Leukemia expressed as T/C percent treated/control)-dose 20x2 mg/ kg. It is filed as functional.
For assay [14], the species on record is Mus musculus. As to the kind of experiment: Average survival days at the dose 30x2 mg/ kg in mice bearing the L1210 Leukemia. It is filed as functional. The method in brief: as §2
The species named for assay [15] is Mus musculus. As to the kind of experiment: Average change in body weight from onset to termination of therapy in mice bearing the L1210 Leukemia(dose 60 mg/ kg ). It is filed as functional. To be noted: at 60 mg/kg. In short, it runs like this: as §1
For assay [16], the species on record is Mus musculus. Briefly: Average change in body weight from onset to termination of therapy in mice bearing the L1210 Leukemia(dose 40x2 mg/ kg ). It is filed as functional. In short, it runs like this:
as §3

Assay [17] is filed under the species Mus musculus. As to the kind of experiment: Average change in body weight from onset to termination of therapy in mice bearing the L1210 Leukemia(dose 30x2 mg/ kg ). The format is functional. The method in brief: as §3
For assay [18], the species on record is Mus musculus. Briefly: Average change in body weight from onset to termination of therapy in mice bearing the L1210 Leukemia(dose 10x2 mg/ kg ). The format is functional. The method in brief: as §3
For assay [19], the species on record is Mus musculus. As to the kind of experiment: Average survival days at the dose 20x2 mg/ kg in mice bearing the L1210 Leukemia. It is filed as functional. The method in brief:
as §2

For assay [20], the species on record is Mus musculus. As to the kind of experiment: Effect of compound on mice bearing the L1210 Leukemia expressed as T/C percent treated/control)-dose 40 mg/ kg. The format is functional. To be noted: at 40 mg/kg.
For assay [21], the species on record is Mus musculus. As to the kind of experiment: Effect of compound on mice bearing the L1210 Leukemia expressed as T/C percent treated/control)-dose 15x2 mg/ kg. It is filed as functional.
Assay [22] is filed under the species Mus musculus. Briefly: Average change in body weight from onset to termination of therapy in mice bearing the L1210 Leukemia(dose 15x2 mg/ kg ). It is filed as functional. In short, it runs like this:
as §3

The species named for assay [23] is Mus musculus. Briefly: Average survival days at the dose 15x2 mg/ kg in mice bearing the L1210 Leukemia. The format is functional. In short, it runs like this:
as §2

For assay [24], the species on record is Mus musculus. As to the kind of experiment: Effect of compound on mice bearing the L1210 Leukemia expressed as T/C percent treated/control)-dose 20 mg/ kg. The format is functional. To be noted: at 20 mg/kg.
For assay [25], the species on record is Mus musculus. Briefly: Average change in body weight from onset to termination of therapy in mice bearing the L1210 Leukemia(dose 20 mg/ kg ). It is filed as functional. The conditions noted are these: at 20 mg/kg. The method in brief: as §1
The species entered for assay [26] is Mus musculus. As to the kind of experiment: Average survival days at the dose 20 mg/ kg in mice bearing the L1210 Leukemia.

Compound `Cc1cc(/C=N/N=C(/N)S)ncc1NO` came in with an Average survival in assay [1] of 10.6 days. The “Average change in body weight” value in [2] is -2.7%. Besides, the T/C (as a rule, the result in the treated group divided by that in the control group, in per cent) in assay [3] came out at 136%.

In assay [1], `N/C(S)=N/N=C/c1ccc(O)cn1` gave an Average survival of 10.4 days. The “Average change in body weight” value in [4] is given as 2%. Moreover, the T/C in [3] is 133%.

Consider `Cc1ccnc(/C=N/N=C(/N)S)c1N`, for which the Average survival in assay [5] is 14.9 days; in [6] it was 19.4 days; in assay [11] it was 14.8 days; in [14], 17.6 days; in assay [19], 16.9 days. For the same compound, the T/C in assay [7] turned out to be 232%; in assay [8] it was 190%; in [9], 195%; in [12] it was 255%; in assay [13], 222%. Moreover, the “Average change in body weight” value in assay [10] was -3.8%; in assay [15] it was 2%; in assay [16], -8.1%; in assay [17] it was -2.4%; in assay [18], 1.4%.

Regarding `NC(=S)N/N=C/c1ncccc1N` [TRIAPINE], the Average survival was found to be 14.6 days in assay [1]; 18.7 days in assay [11]; 7.3 days in assay [14]; 19.8 days in assay [23]; 14.6 days in assay [19]. Moreover, the T/C in assay [7] turned out to be 96%; in assay [9], 246%; in assay [20], 187%; in assay [21] it was 262%; in assay [13], 192%. Besides, the “Average change in body weight” value is given as -12.4% in assay [10]; -5.9% in [4]; -3.3% in assay [22]; -12.8% in [17]; -6.4% in [18].

On to `Cc1cc(/C=N/N=C(/N)S)ncc1N`, for which the Average survival was 10.8 days in assay [1]; 18.6 days in [11]; 14.4 days in assay [14]; 21 days in assay [23]; 17.9 days in [19]. Also, the T/C is reported as 190% in assay [7]; 245% in assay [9]; 276% in assay [21]; 236% in assay [13]; 138% in assay [24]. In addition, the “Average change in body weight” value is on record as -12.1% in [10]; -7.1% in assay [22]; -7% in [25]; -12.4% in assay [17]; 1.4% in assay [18].

`N/C(S)=N/N=C/c1ccc(N)cn1`: the Average survival in [26] was 11 days; in assay [11], 17.6 days; in assay [14] it was 6.9 days; in [23] it was 16.8 days; in assay [19] it was 14 days. The T/C in assay [7] is on record as 91%; in assay [9], 232%; in assay [21], 221%; in [13], 185%; in assay [24], 140%. For the same compound, the “Average change in body weight” value is reported as -12.3% in assay [10]; -7.7% in [22]; -2.8% in assay [25]; -16% in [17]; -3.8% in assay [18].
